Molecules are shown by their SMILES. The source made the active and inactive calls. No cut-off for these calls is given here. A value given as a limit tells only on which side of the number the result lay.

A short description of test [1]: Cytotoxicity against p53-mutant human U373 cells after 72 hrs by MTT assay. The conditions noted are these: U373 MG. The test is classed as functional, cell-based, U-373MG ATCC.
In test [2] the test system is HCT-116. The experiment in a line: Cell cycle arrest in p53 double-mutant human HCT116 cells assessed as mitotic index after 24 hrs by flow cytometric analysis. On the set-up: concentration or dose not given beside the values. Format: functional. The method in brief: (§1)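 HCT116 p53-/- cells pretreated with etoposide for 1 h, then released into drug-free medium with or without inhibitor for 23 h; nocodazole added to trap cells exiting G2/M. Mitotic cells scored by phospho-histone H3 labeling and DNA content (propidium iodide) by flow cytometry.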
Background: A flow cytometer gives signals particle by particle.

Test [3] deals with Cyclin-dependent kinase 5/CDK5 activator 1 (Homo sapiens, UniProt Q00535). The experiment in a line: Inhibition of human recombinant CDK5/p25. The test is classed as protein-complex assay. Put shortly:
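Human recombinant CDK5/p25 assayed in triplicate in buffer C with 1 mg/ml histone H1 at 30 °C, 15 µM ATP final. Activity as % of uninhibited control after blank subtraction; IC50 from dose-response curves.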

The test system of the next test is PC-3. The experiment in a line: Cytotoxicity against human PC3 cells after 72 hrs by MTT assay. Format: functional, cell-based. As to conditions: PC-3, 72 h. On the technique in general: Formazan colour is commonly taken as a measure of viable cells.
Test [4] has as its target Dual specificity protein kinase CLK1 (Mus musculus, UniProt P22518). The experiment in a line: Inhibition of GST-fused mouse recombinant CLK1 expressed in Escherichia coli using RS peptide as substrate. The method in brief:
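Blanks subtracted, activity as % of uninhibited maximum, DMSO dilution controls, IC50 from dose-response curves.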

A further test has as its system LoVo. The experiment in a line: Cytotoxicity against human LoVo cells after 72 hrs by MTT assay. Format: functional, cell-based.
For test [5], the target named is Glycogen synthase kinase-3 (Sus scrofa, UniProt B2LUN4+I6LNT8). The experiment in a line: Inhibition of porcine brain GSK3alpha/beta using GS1 as substrate.
Test [6] concerns the target Dual specificity tyrosine-phosphorylation-regulated kinase 1A (Rattus norvegicus, UniProt Q63470). The experiment in a line: Inhibition of GST-fused rat recombinant DYRK1A expressed in Escherichia coli using Woodtide as substrate and [gamma-33P] after 30 mins by scintillation counting.
Test [7] deals with A549. The experiment in a line: Cytotoxicity against human A549 cells after 72 hrs by MTT assay. Format: functional, cell-based. The conditions noted are these: A549, 72 h.
Test [8] is described as follows: Cytotoxicity against human Hs683 cells after 72 hrs by MTT assay. The test is classed as functional, cell-based. As to conditions: Hs 683, 72 h.
Test [9] is described as follows: Inhibition of porcine brain CK1delta/epsilon using CKS peptide as substrate. On the set-up: species or system Sus scrofa.
In the next test the test system is B16-F10. The experiment in a line: Cytotoxicity against mouse B16F10 cells after 72 hrs by MTT assay. Format: functional, cell-based. As to conditions: B16-F10, 72 h.
The nature of test [10]: Cytotoxicity against human OE21 cells after 72 hrs by MTT assay. The conditions noted are these: OE21, 72 h. The test is classed as functional, cell-based.
In a further test the test system is MCF7. The experiment in a line: Cytotoxicity against human MCF7 cells after 72 hrs by MTT assay. The test is classed as functional, cell-based. As to conditions: MCF7, 72 h.
The test system of test [11] is A549. The experiment in a line: Cytostatic activity against human A549 cells after 72 hrs by quantitative videomicroscopic analysis. Format: functional, cell-based.
Test [12] concerns HCT-116. The experiment in a line: Cell cycle arrest in p53 double-mutant human HCT116 cells assessed as mitotic index at 300 nM after 24 hrs by flow cytometric analysis. Format: functional. The method in brief: as §1

Dual specificity protein kinase CLK1, sequence (P22518 whole entry, the tested form may be a part): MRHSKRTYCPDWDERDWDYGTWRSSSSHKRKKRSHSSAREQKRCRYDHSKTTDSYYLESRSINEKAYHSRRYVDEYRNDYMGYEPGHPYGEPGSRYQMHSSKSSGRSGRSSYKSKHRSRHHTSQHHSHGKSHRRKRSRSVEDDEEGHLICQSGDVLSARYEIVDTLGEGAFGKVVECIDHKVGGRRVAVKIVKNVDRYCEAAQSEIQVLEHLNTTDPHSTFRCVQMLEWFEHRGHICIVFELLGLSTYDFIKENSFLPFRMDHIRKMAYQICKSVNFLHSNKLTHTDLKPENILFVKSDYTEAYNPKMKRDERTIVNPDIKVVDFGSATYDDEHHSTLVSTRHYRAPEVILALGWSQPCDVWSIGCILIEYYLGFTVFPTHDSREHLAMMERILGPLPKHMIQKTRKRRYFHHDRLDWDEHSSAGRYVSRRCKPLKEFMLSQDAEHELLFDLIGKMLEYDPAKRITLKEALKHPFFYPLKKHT
Cyclin-dependent kinase 5/CDK5 activator 1, sequence (Q00535 whole entry): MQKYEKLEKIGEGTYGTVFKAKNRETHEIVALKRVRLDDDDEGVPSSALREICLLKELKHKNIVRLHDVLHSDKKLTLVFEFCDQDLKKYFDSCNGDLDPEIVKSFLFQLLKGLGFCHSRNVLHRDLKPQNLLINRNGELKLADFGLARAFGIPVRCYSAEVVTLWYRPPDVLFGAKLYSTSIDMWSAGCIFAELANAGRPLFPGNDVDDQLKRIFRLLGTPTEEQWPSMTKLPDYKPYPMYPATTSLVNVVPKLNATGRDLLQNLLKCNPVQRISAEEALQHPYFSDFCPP
Cyclin-dependent kinase 5/CDK5 activator 1, sequence (Q15078 whole entry, further chain): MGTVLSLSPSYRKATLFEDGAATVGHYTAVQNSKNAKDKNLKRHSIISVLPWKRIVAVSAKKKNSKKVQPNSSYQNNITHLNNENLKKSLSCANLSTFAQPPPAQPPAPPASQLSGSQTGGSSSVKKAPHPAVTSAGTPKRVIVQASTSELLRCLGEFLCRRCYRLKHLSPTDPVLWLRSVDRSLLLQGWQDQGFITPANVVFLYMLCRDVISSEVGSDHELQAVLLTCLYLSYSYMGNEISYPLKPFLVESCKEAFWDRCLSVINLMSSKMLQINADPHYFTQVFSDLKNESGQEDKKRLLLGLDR

With `O=C1NC(=O)c2c1c1c3cc(O)ccc3[nH]c1n1nccc21`, the IC50 in test [1] was found to be 8 µM; in test [3], 0.51 µM; in the test with PC-3, 36 µM; in test [4] it was 0.09 µM; in the test on LoVo, 7 µM; in [5], 0.041 µM. For the same compound, the IC50 in [6] is 0.18 µM; in the test with A549 [7], 15 µM; in [8] it was 23 µM; in test [9], 0.16 µM; in the test with B16-F10, 7 µM. Moreover, the Activity with HCT-116 [2] was 3.9%.

With `O=C1NC(=O)c2c1c1c3cc(O)ccc3[nH]c1c1cccn21`, the IC50 in test [1] was over 100 µM; in test [10], over 100 µM; in [3], 2.6 µM; with PC-3 it was over 100 µM; with MCF7, over 100 µM; in test [4] it was 0.26 µM. Moreover, the IC50 with LoVo was 99 µM; in test [5] it was 0.42 µM; in [6], 0.2 µM; in the test on A549 [7] it was over 100 µM; in [8] it was over 100 µM; in test [9] it was 1.1 µM. Moreover, in the test on B16-F10, the IC50 came out at 93 µM.

In the case of `Cc1ccc2[nH]c3c(c4c(c5ccnn53)C(=O)NC4=O)c2c1`, the IC50 was 57 µM in [1]; 5 µM in test [10]; over 10 µM in test [3]; 75 µM with PC-3; 9 µM in the test with MCF7; 3.5 µM in test [4]. Also, the IC50 in the test with LoVo is 4 µM; in test [5] it was 0.045 µM; in test [6], over 10 µM; in the test with A549 [7], 8 µM; in [8] it was 64 µM; in [9], 7.1 µM. In the test with B16-F10, this compound returned an IC50 of 37 µM. In addition, in the test with HCT-116 [2], the Activity stood at 13.9%.

With `O=C1NC(=O)c2c1c1c3ccccc3[nH]c1c1cccn21`, the IC50 amounted to 33 µM in test [1]; 75 µM in test [10]; 2.1 µM in test [3]; 50 µM in the test with PC-3; 49 µM in the test with MCF7; 0.52 µM in test [4]. Besides, the concentration for half-maximal inhibition (IC50) with LoVo amounted to 11 µM; in [5], 0.57 µM; in test [6], 1.3 µM; in the test with A549 [7], 18 µM; in test [8] it was 52 µM; in test [9], 10 µM. Besides, the IC50 in the test with B16-F10 worked out at 19 µM. Further, the Activity in the test with HCT-116 [2] is 9.6%. Moreover, in the test with A549 [11], the result was Active.

As for `O=C1CC(c2c(-c3ccc[nH]3)[nH]c3ccccc23)C(=O)N1` (centres undefined), the IC50 in [1] was 4 µM; in [10], 67 µM; in the test on PC-3, 9 µM; with MCF7, 35 µM; in the test on LoVo, 8 µM; in the test with A549 [7], 8 µM. Besides, the IC50 in [8] stood at 25 µM; in the test on B16-F10, 2 µM. In addition, the outcome in the test with A549 [11] was Active.

As for `NC(=O)Nc1cc(-c2cccc(F)c2)sc1C(=O)N[C@H]1CCCNC1` [AZD-7762], the Activity with HCT-116 [12] turned out to be 75%.

With `O=C1NC(=O)c2c1c1c3ccccc3[nH]c1n1nccc21`, the IC50 worked out at 0.2 µM in test [1]; 2 µM in test [10]; 4 µM in test [3]; 22 µM in the test on PC-3; 25 µM in the test with MCF7; 0.3 µM in test [4]. Further, the IC50 amounted to 0.4 µM in the test with LoVo; 0.49 µM in [5]; 2.1 µM in test [6]; 8 µM in the test with A549 [7]; 3 µM in [8]; 3.2 µM in test [9]. Also, in the test with B16-F10, the half-maximal inhibitory concentration (IC50) worked out at 25 µM. Moreover, the Activity with HCT-116 [2] was 23.9%.

For `COc1ccc2[nH]c(-c3ccc[nH]3)c(C3CC(=O)N(C)C3=O)c2c1` (centres undefined), the half-inhibitory concentration (IC50) in [1] came to 10 µM; in test [10], 42 µM; in the test with PC-3 it was 37 µM; with MCF7, 7 µM; in the test on LoVo it was 25 µM; in the test with A549 [7] it was 7 µM. In addition, the values for the IC50 (in test [8]; in the test with B16-F10) were 28 µM and 6 µM, respectively. Besides, the outcome in the test with A549 [11] was Active.

`Cc1ccc2[nH]c3c4cn[nH]c4c4c(c3c2c1)C(=O)NC4=O`: the IC50 was over 100 µM in test [1]; 0.31 µM in test [3]; over 100 µM with PC-3; 0.13 µM in [4]; 5 µM in the test on LoVo; 0.17 µM in test [5]. Further, the IC50 was 1.4 µM in test [6]; over 100 µM in the test with A549 [7]; over 100 µM in test [8]; 0.23 µM in test [9]; 2 µM with B16-F10. Also, the Activity in the test on HCT-116 [2] is recorded as 0%.

Broadly, the IC50 is the concentration at which inhibition is half-maximal.

The record behind these values is ChEMBL document CHEMBL2040806, “Synthesis and biological evaluation of analogs of the marine alkaloids granulatimide and isogranulatimide” (Eur J Med Chem, 2012).
